Laboratory results from PubChem BioAssay.
Activity calls are given as the source filed them.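 The calls were made as follows, unless noted: active = viability loss from added drug above about 55%, and viability with drug at most 40%, in both replicates (limit read from the data, passing the limit was not always enough); inconclusive = both conditions met in only one replicate; inactive = neither replicate meets both conditions.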

How the values were obtained:
[1] = HUVEC growth inhibition – cell-based, human, primary screen (AID 575;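 active = viability at or below 30% in both replicate assays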;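 also: 100% = median of untreated cell wells with 0.1% DMSO on each plate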); settings: HUVEC proliferation, CellTiter-Glo luminescence, 72 h; at 10 µM; stronger effect = lower value
Procedure, shortened: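 Test system: HUVEC primary cells. Quantity: 1250 endothelial cells in each well. Dosing: single-point 10 µM, DMSO 0.1% final. Incubation: 72 h treatment at 37 °C. Measured by: CTG luminescence. Control set: DMSO cell controls and MePR drug controls. Plate: collagen-coated 384-well format.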

[2] = H69AR cell proliferation blockers – human, duplicate replicates, primary screen (AID 580;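 active = viability at or under a set limit in both replicates, limit being median viability minus 3 SD, cut at about 48% in these data, passing the limit was not always enough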;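 also: 100% = mean luminescence of untreated wells and 0% = no signal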); settings: H69AR lung tumor cells viability, ATP luminescence, 72 h; at 10 µM; stronger effect = lower value
[3] = MRP1 drug-resistance reversers in H69AR cells – cell-based, doxorubicin co-treatment, pilot screen (AID 601); settings: CellTiter-Glo, 72 h, at 10 µM; for differential viability (reversal): stronger effect = higher value
[4] = yeast transport mutant growth inhibition pilot in 384-well plates, post-Golgi transport modulator project (AID 636; in the data active = inhibition above about 31%); settings: absorbance 615 nm, about 18 h, stronger effect = higher value
[5] = growth suppression of yeast trafficking mutant, preliminary HTS, modulators of trafficking downstream of Golgi apparatus project, 1536-format plate, OD 615 nm (AID 637; in the data active = inhibition above about 30%); settings: yeast transport mutant growth, absorbance 615 nm, 18 h; stronger effect = higher value
[6] = H69AR cells + 2 uM doxorubicin, measured here: viability with 2 uM doxorubicin, stronger effect = lower value
[7] = H69AR cells, compound alone cytotoxicity

SMILES | viability [1] | viability [2] | differential viability (reversal) ([3]; H69AR cells + 2 uM doxorubicin) | viability [3, 6] [%] | viability [3, 7] [%] | inhibition [4] | inhibition [5]
CN(C)/C=c1\sc2c(C#N)cc(C(=O)c3ccc(Br)cc3)n2c1=O | 70% (inactive) | 76.6% (inactive) | 8.66% (inactive) | 68 | 76.6 | -4.29% (inactive) | -1.59% (inactive)
CC(C)OC(=O)CSc1nnc(-c2ccc(O)cc2)n1Cc1ccccc1 | 109% (inactive) | 80.8% (inactive) | -4.22% (inactive) | 85 | 80.8 | -7.2% (inactive) | -2.22% (inactive)
COc1ccc(OC)c(N2Cc3cc(C)c(C)cc3C2)c1 | 114% (inactive) | 95.3% (inactive) | 6.88% (inactive) | 88.4 | 95.3 | -6.97% (inactive) | 4.44% (inactive)
Cc1ccc(N2CC(C(=O)Nc3ccc4c(c3)OCO4)CC2=O)cc1 (stereo not given) | 101% (inactive) | 99.6% (inactive) | 12% (inactive) | 87.6 | 99.6 | -3.25% (inactive) | -0.79% (inactive)
Cc1c(NC(=O)c2cnn3c2NC(c2ccco2)CC3C(F)(F)F)c(=O)n(-c2ccccc2)n1C (stereo not given) | 81.5% (inactive) | 103% (inactive) | 15.8% (inactive) | 87 | 103 | -2.47% (inactive) | 3.65% (inactive)
Cc1ccc(OCc2nnc(SCC(=O)N3CCOCC3)n2C)cc1 | 102% (inactive) | 106% (inactive) | 17.4% (inactive) | 88.5 | 106 | -0.93% (inactive) | -6.35% (inactive)
O=C(NCC1CCCO1)C1CC(c2ccc(Cl)c(Cl)c2)=NO1 (stereo not given) | 111% (inactive) | 104% (inactive) | -1.44% (inactive) | 105 | 104 | -0.13% (inactive) | -8.1% (inactive)
Cn1c(SCc2c(F)cccc2Cl)nnc1-c1cccs1 | 112% (inactive) | 87.9% (inactive) | 10.2% (inactive) | 77.6 | 87.9 | -1.33% (inactive) | -5.87% (inactive)
CCCCNC(=O)c1cc(-c2ccc(F)cc2)on1 | 74.1% (inactive) | 81.2% (inactive) | 21.9% (inactive) | 59.2 | 81.2 | -2.5% (inactive) | -1.11% (inactive)
O=C(CSc1nc(-c2ccc(F)cc2)cs1)N1CCOCC1 | 122% (inactive) | 94.4% (inactive) | 19.2% (inactive) | 75.2 | 94.4 | -0.92% (inactive) | 6.67% (inactive)
CCN1CCN(C(=O)c2cn(CCOC)c(=O)c3c2c2ccccc2n3C)CC1 | 106% (inactive) | 90.6% (inactive) | -2.77% (inactive) | 93.4 | 90.6 | -2.86% (inactive) | -5.4% (inactive)
CC(=O)Nc1cccc(NC(=O)CSc2nnnn2C(C)C)c1 | 97.5% (inactive) | 99.2% (inactive) | 14.7% (inactive) | 84.5 | 99.2 | -8.03% (inactive) | 4.13% (inactive)
CCOC(=O)C1CCN(C(=O)Nc2ccc(Cl)cc2Cl)CC1 | 100% (inactive) | 104% (inactive) | 19.9% (inactive) | 84.1 | 104 | -4.61% (inactive) | 3.65% (inactive)
CS(=O)(=O)N(CC(=O)N1CCN(c2cccc(Cl)c2)CC1)C1CCCCC1 | 80.6% (inactive) | 79.6% (inactive) | -7.54% (inactive) | 87.1 | 79.6 | -4.29% (inactive) | -7.78% (inactive)
Cc1ccc(-n2c(-c3ccncc3)nnc2-c2cccs2)cc1 | 95.2% (inactive) | 79.9% (inactive) | 39.3% (inactive) | 40.6 | 79.9 | -6.53% (inactive) | 9.37% (inactive)
CCOC(=O)c1c(NC(=O)c2ccoc2C)sc2c1CCC2 | 93.3% (inactive) | 78.9% (inactive) | -9.7% (inactive) | 88.6 | 78.9 | -3.82% (inactive) | 0.95% (inactive)
c1ccc(CNC2=NCCC2)nc1 | 102% (inactive) | 101% (inactive) | 3.93% (inactive) | 96.8 | 101 | -0.91% (inactive) | -7.46% (inactive)
CC(=O)c1cccc(NS(=O)(=O)c2ccc3c(c2)oc(=O)n3C)c1 | 92.4% (inactive) | 106% (inactive) | 8.94% (inactive) | 96.7 | 106 | -2.67% (inactive) | -1.9% (inactive)
O=C(Nc1nccs1)c1cccc(NC(=O)C2CC2)c1 | 103% (inactive) | 87.5% (inactive) | 8.43% (inactive) | 79.1 | 87.5 | -6.13% (inactive) | -0.48% (inactive)
CC(O)CN(Cc1cccc(Cl)c1)CC(C)O (stereo not given) | 100% (inactive) | 99.4% (inactive) | -0.905% (inactive) | 100 | 99.4 | -1.32% (inactive) | 4.13% (inactive)
